Tests used:
[1] = tested on: bortezomib-resistant MM cell lines; conditions: bortezomib-resistant MM cell lines and patient samples; cited from earlier work
[2] = tested on: chymotrypsin-like activity of the proteasome; conditions: rats; i.v. for 5 consecutive days; multiple tissues; well tolerated; cited from earlier work
[3] = tested on: relapsed or refractory hematologic malignancies; experiment: Antitumor activity; format: in vivo, human
How it was run: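 Relapsed/refractory MM, NHL, Hodgkin's or Waldenström's patients got the test compound as an i.v. push over 1–2 min on days 1–5, then 9 d rest (14-d cycles). Doses were 1.2–20 mg/m2, escalated in cohorts of three, continued until unacceptable toxicity or progression. Response used EBMT criteria (MM) and International Working Group criteria (NHL, Hodgkin's). For Waldenström's: complete = total resolution, partial = >50% resolution with no new disease.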

[4] = tested on: patients with relapsed or refractory hematologic malignancies; experiment: Phase 1 dose escalation: adverse events, DLT, MTD; format: in vivo
[5] = All patients (N = 29), all dose cohorts

CC(C)C[C@H](NC(=O)[C@H](CCc1ccccc1)NC(=O)CN1CCOCC1)C(=O)N[C@@H](Cc1ccccc1)C(=O)N[C@@H](CC(C)C)C(=O)[C@@]1(C)CO1 [carfilzomib]
Proliferation and apoptosis [1]: inhibited proliferation and induced apoptosis | Proteasome (chymotrypsin-like activity) inhibition [2]: > 80% | Subjects achieving objective tumor responses ([3]; 28 of 29 patients evaluable, all responders treated at 11 mg/m^2 and higher): Four | Subjects with stable disease ([3]; across all dose cohorts and diagnoses): nine | Patients with progressive disease while on study ([3]; all cohorts): 15 patients | Average duration on therapy of subjects with stable disease ([3]; eight cycles): 116 days | IgA level by the end of the fifth cycle ([3]; person with IgA MM, 11 mg/m^2): 235 mg/dL | IgA level within two cycles (10 doses) ([3]; person with IgA MM, 11 mg/m^2, from 709 mg/dL): 297 mg/dL | reduction in serum M-protein ([3]; person with Waldenström's macroglobulinemia, after two cycles of 15 mg/m^2): 25% | Objective responses in subjects with plasma cell dyscrasias ([3]; treated at or above 11 mg/m^2, two MM, one Waldenström's macroglobulinemia): Three of six | Grade 3 and 4 adverse events: ALT increased, Grades 3-4 ([4]; All patients (N = 29), Table 4): 1 (3) n (%) | Grade 3 and 4 adverse events: AST increased, Grade 3 ([4]; All patients (N = 29), Table 4): 1 (3) n (%) | Grade 3 and 4 adverse events: AST increased, Grade 4 ([4]; All patients (N = 29), Table 4): 0 (0) n (%) | Grade 3 and 4 adverse events: AST increased, Grades 3-4 ([4]; All patients (N = 29), Table 4): 1 (3) n (%) | Grade 3 and 4 adverse events: Abdominal pain, Grade 3 ([4]; All patients (N = 29), Table 4): 1 (3) n (%) | Grade 3 and 4 adverse events: Abdominal pain, Grade 4 ([4]; All patients (N = 29), Table 4): 0 (0) n (%) | Grade 3 and 4 adverse events: Abdominal pain, Grades 3-4 ([4]; All patients (N = 29), Table 4): 1 (3) n (%) | Grade 3 and 4 adverse events: Anemia, Grades 3-4 ([4]; All patients (N = 29), Table 4): 1 (3) n (%) | Grade 3 and 4 adverse events: Any, Grade 3 ([4]; All patients (N = 29), Table 4): 11 (38) n (%) | Grade 3 and 4 adverse events: Any, Grades 3-4 ([4]; All patients (N = 29), Table 4): 14 (48) n (%) | Grade 3 and 4 adverse events: Chills, Grade 3 ([4]; All patients (N = 29), Table 4): 1 (3) n (%) | Grade 3 and 4 adverse events: Chills, Grade 4 ([4]; All patients (N = 29), Table 4): 0 (0) n (%) | Grade 3 and 4 adverse events: Chills, Grades 3-4 ([4]; All patients (N = 29), Table 4): 1 (3) n (%) | Grade 3 and 4 adverse events: Disease progression, Grade 3 ([4]; All patients (N = 29), Table 4): 1 (3) n (%) | Grade 3 and 4 adverse events: Disease progression, Grade 4 ([4]; All patients (N = 29), Table 4): 0 (0) n (%) | Grade 3 and 4 adverse events: Disease progression, Grades 3-4 ([4]; All patients (N = 29), Table 4): 1 (3) n (%) | Grade 3 and 4 adverse events: Hyperglycemia, Grade 3 ([4]; All patients (N = 29), Table 4): 1 (3) n (%) | Grade 3 and 4 adverse events: Hyperglycemia, Grade 4 ([4]; All patients (N = 29), Table 4): 0 (0) n (%) | Grade 3 and 4 adverse events: Hyperglycemia, Grades 3-4 ([4]; All patients (N = 29), Table 4): 1 (3) n (%) | Grade 3 and 4 adverse events: Neutropenia, Grade 3 ([4]; All patients (N = 29), Table 4): 1 (3) n (%) | Grade 3 and 4 adverse events: Neutropenia, Grade 4 ([4]; All patients (N = 29), Table 4): 0 (0) n (%) | Grade 3 and 4 adverse events: Neutropenia, Grades 3-4 ([4]; All patients (N = 29), Table 4): 1 (3) n (%) | Grade 3 and 4 adverse events: Pain, Grade 3 ([4]; All patients (N = 29), Table 4): 1 (3) n (%) | Grade 3 and 4 adverse events: Pain, Grade 4 ([4]; All patients (N = 29), Table 4): 0 (0) n (%) | Grade 3 and 4 adverse events: Pain, Grades 3-4 ([4]; All patients (N = 29), Table 4): 1 (3) n (%) | Grade 3 and 4 adverse events: Skin infection, Grade 3 ([4]; All patients (N = 29), Table 4): 1 (3) n (%) | Grade 3 and 4 adverse events: Skin infection, Grade 4 ([4]; All patients (N = 29), Table 4): 0 (0) n (%) | Grade 3 and 4 adverse events: Skin infection, Grades 3-4 ([4]; All patients (N = 29), Table 4): 1 (3) n (%) | Grade 3 and 4 adverse events: Syncope, Grade 3 ([4]; All patients (N = 29), Table 4): 1 (3) n (%) | Grade 3 and 4 adverse events: Syncope, Grade 4 ([4]; All patients (N = 29), Table 4): 0 (0) n (%) | Grade 3 and 4 adverse events: Syncope, Grades 3-4 ([4]; All patients (N = 29), Table 4): 1 (3) n (%) | Grade 3 and 4 adverse events: Thrombocytopenia, Grade 3 ([4]; All patients (N = 29), Table 4): 0 (0) n (%) | Adverse event Any, All Grades [4, 5]: 29 (100) n (%) | Adverse event Any, Grade 1 [4, 5]: 4 (14) n (%) | Adverse event Any, Grade 2 [4, 5]: 11 (38) n (%) | Adverse event Any, Grade 3 [4, 5]: 11 (38) n (%) | Adverse event Any, Grade 4 [4, 5]: 3 (10) n (%) | Adverse event Constipation, All Grades [4, 5]: 6 (21) n (%) | Adverse event Constipation, Grade 1 [4, 5]: 5 (17) n (%) | Adverse event Constipation, Grade 2 [4, 5]: 1 (3) n (%) | Adverse event Constipation, Grade 3 [4, 5]: 0 (0) n (%) | Adverse event Constipation, Grade 4 [4, 5]: 0 (0) n (%) | Adverse event Cough, All Grades [4, 5]: 8 (28) n (%) | Adverse event Cough, Grade 1 [4, 5]: 8 (28) n (%) | Adverse event Cough, Grade 2 [4, 5]: 0 (0) n (%) | Adverse event Cough, Grade 3 [4, 5]: 0 (0) n (%) | Adverse event Cough, Grade 4 [4, 5]: 0 (0) n (%) | Adverse event Diarrhea, All Grades [4, 5]: 10 (35) n (%) | Adverse event Diarrhea, Grade 1 [4, 5]: 7 (24) n (%) | Adverse event Diarrhea, Grade 2 [4, 5]: 3 (10) n (%) | Adverse event Diarrhea, Grade 3 [4, 5]: 0 (0) n (%) | Adverse event Diarrhea, Grade 4 [4, 5]: 0 (0) n (%) | Adverse event Pyrexia, Grade 1 [4, 5]: 5 (17) n (%) | Adverse event Pyrexia, Grade 2 [4, 5]: 3 (10) n (%) | Adverse event Pyrexia, Grade 3 [4, 5]: 0 (0) n (%) | Adverse event Pyrexia, Grade 4 [4, 5]: 0 (0) n (%) | Patients who discontinued study treatment due to adverse events ([4]; Four of the 29 patients): 14% | Patients with grade 2 anemia ([4]; across all cohorts): three | Incidence of anemia ([4]; across all cohorts, five patients, doses 1.2 to 15 mg/m^2): 17% | Adverse event Dyspnea, All Grades ([4]; human, in vivo): 8 (28) n (%)
